# Source: PubChem BioAssay (Johns Hopkins Ion Channel Center)
# This is a sample that favours compounds with a hit; in the whole collection about 2.3% have one here.
# TRPC4 act: activators of mouse TRPC4 channel | Q9QUQ5 | HEK293 TRPC4beta/mu-opioid, Fluo4 calcium fluorescence; stronger effect = higher value | B-score at 10 µM | 0.49% of 310,000 active;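 active = B-score above 5 SD of library B-scores, and initial fluorescence ratio not above library mean plus 5 SD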;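 note: positive B-score marks a calcium rise read as TRPC4 activation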
# Target sequence (Q9QUQ5 whole entry, looked up): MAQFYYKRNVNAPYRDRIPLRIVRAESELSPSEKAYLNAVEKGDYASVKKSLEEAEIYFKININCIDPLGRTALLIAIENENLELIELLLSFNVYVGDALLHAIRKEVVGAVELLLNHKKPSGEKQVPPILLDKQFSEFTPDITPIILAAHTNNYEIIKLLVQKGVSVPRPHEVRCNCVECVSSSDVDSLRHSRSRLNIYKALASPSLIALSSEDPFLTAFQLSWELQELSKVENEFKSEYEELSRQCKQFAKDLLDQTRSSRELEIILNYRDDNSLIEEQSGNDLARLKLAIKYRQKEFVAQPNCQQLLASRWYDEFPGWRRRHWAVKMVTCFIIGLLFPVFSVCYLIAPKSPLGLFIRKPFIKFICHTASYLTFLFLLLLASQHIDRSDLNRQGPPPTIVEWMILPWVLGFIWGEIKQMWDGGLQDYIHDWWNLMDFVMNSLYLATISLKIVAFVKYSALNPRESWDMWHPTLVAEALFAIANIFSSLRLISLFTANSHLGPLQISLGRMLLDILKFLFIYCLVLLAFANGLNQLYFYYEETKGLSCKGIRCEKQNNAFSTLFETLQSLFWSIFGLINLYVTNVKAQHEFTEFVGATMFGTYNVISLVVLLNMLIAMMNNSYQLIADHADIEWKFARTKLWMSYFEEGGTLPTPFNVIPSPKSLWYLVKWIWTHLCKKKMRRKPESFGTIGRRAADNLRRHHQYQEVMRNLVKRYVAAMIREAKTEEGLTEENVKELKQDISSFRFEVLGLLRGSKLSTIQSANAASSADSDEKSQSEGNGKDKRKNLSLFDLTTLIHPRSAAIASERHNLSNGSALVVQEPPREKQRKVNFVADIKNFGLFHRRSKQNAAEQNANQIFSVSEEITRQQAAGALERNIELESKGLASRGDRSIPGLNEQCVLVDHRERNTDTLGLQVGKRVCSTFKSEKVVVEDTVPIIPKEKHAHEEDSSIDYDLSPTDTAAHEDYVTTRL
#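 Incubation: 45 min room-temperature Fluo4 loading, 110 s read / System: HEK293 cells stably co-expressing mouse TRPC4beta and mu-opioid receptor / Signal: Fluo4 fluorescence, kinetic / Control set: buffer (low) and maximal DAMGO (high) / Measure: integrated baseline-normalised fluorescence ratio, converted to per-well B score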
# TRPC4 block: inhibitors of mouse TRPC4 channel | Q9QUQ5 | HEK293 TRPC4beta/mu-opioid, DAMGO-evoked Fluo4 calcium flux; stronger effect = lower value | B-score at 10 µM | 0.39% of 300,000 active | AID 2247;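 active = B-score over 3 SD under the library average, no early fluorescence shift, positive overall ratio signal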
#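 Signal: kinetic Fluo4 fluorescence imaging of calcium influx. Material: stable TRPC4beta/mu-opioid receptor HEK293 cells. Probe or stimulus: DAMGO in two steps, submaximal then maximal.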
# TRPC6 act: mouse TRPC6 channel activation | Q61143 | HEK293-TRPC6 membrane potential dye fluorescence; stronger effect = higher value | B-score at 10 µM | 0.13% of 310,000 active | AID 2550;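 active = B-score of the integrated fluorescence ratio above library mean plus 3 SD, and starting fluorescence ratio within library mean plus 5 SD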;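 note: higher score means more depolarization so channel activation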
# TRPC4 PAM: allosteric potentiators of mouse TRPC4 channel. HEK293 TRPC4beta/mu-opioid, DAMGO EC20, Fluo-4 Ca2+ flux; stronger effect = higher value. AID 2227. 0.42% of 310,000 active. B-score at 10 µM. Q9QUQ5;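 active = B-score of calcium response area above 5 SD of library B-scores, with initial fluorescence ratio within 5 SD of library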
# TRPC6 inhibitor: inhibitors of mouse TRPC6 channel | Q61143 | HEK293-TRPC6, membrane potential dye, ACh-evoked depolarization; stronger effect = lower value | B-score at 10 µM | 1.1% of 310,000 active;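 active = B-score under library mean minus 3 SD, initial fluorescence not abnormally high, positive integrated signal ratio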;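 note: B-score derived from integrated fluorescence ratio over the kinetic read; more negative B-score means stronger inhibition of depolarization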
# TRPC4 sel inh 2: mouse TRPC4 off-target activity of TRPC6 inhibitors, second screen; shares compounds with TRPC6 inhibitor; HEK293 TRPC4/MOR, membrane potential dye fluorescence; channel activated by saturating DAMGO dose; inhibition, % at 10 µM; 42% of 920 active;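 active = compounds whose fluorescence signal differed from control wells by over 3 SD, either direction, in both duplicate plates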
# TRPC4 spec: tests whether TRPC6 inhibitors also affect mouse TRPC4; shares compounds with TRPC6 inhibitor; HEK293 TRPC4/mu-opioid, membrane potential fluorescence; activity change, negative = inhibition, % at 10 µM; 61% of 920 active;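 active = rise or fall in signal beyond 3 SD of buffer-only wells in both replicate plates, either sign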;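 note: integrated kinetic ratio of fluorescence range over baseline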
# HEK293 MPD ctr 2-1: second check of TRPC6 inhibitor effects in parental HEK293 cells; shares compounds with TRPC6 inhibitor; 31% of 920 active; parental HEK293 membrane potential dye fluorescence; maximal acetylcholine challenge after compound addition; signal change vs control, % at 10 µM;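 active = membrane potential signal moving either way by over 3 SD of the maximum-effect control, in both duplicate plates, meaning non-specific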
# HEK293 MPD ctr-1: parental HEK293 nonspecific activity of TRPC6 inhibitors | shares compounds with TRPC6 inhibitor | parental HEK293 membrane potential dye fluorescence | membrane potential signal change, % at 10 µM | 60% of 920 active | AID 2780;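 active = membrane potential signal shifting up or down by more than 3 SD of buffer-only wells, on both duplicate plates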
# HEK293 MPD ctr-2: counter-screen for TRPC6 modulators: effect in parental HEK293 cells | shares compounds with TRPC6 inhibitor | membrane potential dye fluorescence | membrane potential signal change, % at 10 µM | 51% of 2,400 active | AID 488924;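 active = membrane potential signal moves up or down beyond 5 SD from buffer-only wells, on both duplicate plates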
# HEK293 MPD ctr 2-2: parental HEK293 nonspecific activity of TRPC6 modulators, second screen | AID 488926 | inhibition, % at 10 µM | 14% of 2,400 active | shares compounds with TRPC6 inhibitor | membrane potential dye fluorescence; after compound, maximal acetylcholine stimulation;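 active = membrane potential signal drops by more than 5 SD from the mean control signal, in both duplicate plates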
# TRPC4/MOR mod: mouse TRPC4 off-target activity of TRPC6 modulators; percent change from control (negative = decrease, positive = increase), % at 10 µM; shares compounds with TRPC6 inhibitor; HEK293 TRPC4/mu-opioid, membrane potential fluorescence; 69% of 2,400 active;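 active = membrane potential signal moved up or down beyond 5 SD of buffer control wells, in both duplicate plates, actives on both sides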
# TRPC4 ctr inh 2: second selectivity test of TRPC6 modulators against mouse TRPC4. shares compounds with TRPC6 inhibitor. HEK293 TRPC4/mu-opioid, membrane potential dye fluorescence; stimulated with maximal-effect DAMGO. inhibition, % at 10 µM. 55% of 2,400 active;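 active = drop in membrane potential signal beyond 5 SD of the control wells in both duplicate plates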;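 note: TRPC4 counter screen for TRPC6 hits run under conditions tuned for TRPC6 not TRPC4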
# TRPC6 inh conf: confirmation of mouse TRPC6 inhibitors; shares compounds with TRPC6 inhibitor; HEK293-TRPC6, membrane potential dye, ACh-evoked depolarization; inhibition, % at 10 µM; 43% of 3,300 active; AID 488960;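 active = fluorescence ratio falls more than 5 SD below the full-stimulation control mean, in both duplicate runs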;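 note: integrated fluorescence ratio of peak minus minimum over baseline after agonist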
# TRPC6 act conf: confirmation of mouse TRPC6 activators; shares compounds with TRPC6 inhibitor; HEK293-TRPC6 membrane potential dye fluorescence, FDSS; activation, % at 10 µM; 11% of 2,800 active; AID 488961;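 active = ratio signal rise beyond 5 SD above unstimulated control wells' mean, seen in both duplicate runs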
# Hits are given with their value; – = inactive; · = not tested or not shown.
SMILES,TRPC4 act,TRPC4 block,TRPC6 act,TRPC4 PAM,TRPC6 inhibitor,HEK293 MPD ctr-2,HEK293 MPD ctr 2-2,TRPC4/MOR mod,TRPC4 ctr inh 2,TRPC6 inh conf,TRPC6 act conf,others
Cc1ccc2c(c1)N(C(=O)CCC(=O)NCc1ccccc1)CC(C)O2 (stereo not given),–,–,–,–,–,·,·,·,·,·,·,
O=C(c1ccco1)N1CCCC(c2nc3c(nnn3Cc3cccc(Cl)c3)c(=O)[nH]2)C1 (stereo not given),–,–,–,–,-5.2,–,–,17%,–,50%,–,
CC1(c2ccc([N+](=O)[O-])cc2)Nc2ccccc2S1 (stereo not given),–,–,–,–,–,·,·,·,·,·,·,
COc1ccc(N=Nc2ccc(O)c3ncccc23)cc1,–,–,–,–,–,·,·,·,·,·,·,
Cc1ccc(-c2csc(N=C(N)N)n2)c(C)c1,–,–,–,–,-5.5,94%,–,12%,52%,–,·,
COc1ccc(/C=N/NC(=O)CN2CCS(=O)(=O)CC2)cc1,–,–,–,–,–,·,·,·,·,·,·,
COc1ccc(-c2nc(CS(=O)CC(=O)NC3CCC(C)CC3)c(C)o2)cc1OC (stereo not given),–,–,–,–,-6.21,–,–,13.0%,29.0%,71.0%,·,
COc1ccc(S(=O)(=O)N2CCNC(=O)CC2)cc1,–,–,–,–,–,·,·,·,·,·,·,
N=c1c2c(n(Cc3ccc(F)cc3)c3c1CCC3)CCC2,–,–,–,–,-5.8,-192%,–,-32%,62%,–,–,
O=C(CCc1nnc(CCC2CCCCC2)o1)NCCc1cccnc1,–,–,–,–,–,·,·,·,·,·,·,
COc1ccc(NC(=O)c2c(NC(=O)CNCc3ccco3)sc3c2CCC3)cc1,–,–,–,–,–,·,·,·,·,·,·,
COc1ccccc1C(=O)NCC1CCN(c2ccc(S(=O)(=O)N3CCOCC3)cc2)CC1,–,–,–,–,-6.9,·,·,·,·,55%,–,TRPC4 sel inh 2=–;TRPC4 spec=8.9%;HEK293 MPD ctr 2-1=10%;HEK293 MPD ctr-1=5.1%
c1csc(Cc2nc3ccccc3[nH]2)c1,–,–,–,–,-13.6,–,–,–,–,–,–,
COc1ccc(CCNCc2ccc(OCc3ccc(Cl)nc3)c(OC)c2)cc1OC,–,–,–,–,-6,–,–,–,72%,44%,–,
Cc1ccc(C)c(N2CCN(C(=O)c3ccc(CS(=O)(=O)c4ccccc4C)o3)CC2)c1,–,–,–,–,-8.8,·,·,·,·,–,–,TRPC4 sel inh 2=–;TRPC4 spec=–;HEK293 MPD ctr 2-1=–;HEK293 MPD ctr-1=–
CCCCN(C(=O)c1ccc(S(=O)(=O)N2CCCC2)cc1)C1CCS(=O)(=O)C1 (stereo not given),–,–,–,–,–,·,·,·,·,·,·,
Cc1ccc(NC(=O)CN(C)C(=O)c2ccc(Cl)nc2)cc1,–,–,–,–,–,·,·,·,·,·,·,
